Measurements taken from ChEMBL document CHEMBL4725483, “Simultaneous Inhibition of SIRT2 Deacetylase and Defatty-Acylase Activities via a PROTAC Strategy” (ACS Med Chem Lett, 2020).
Values belong to the molecule of their own block, whether it stands above or below them. Active and inactive are the calls of the source. No cut-off for these calls is given here.

Columns and labels:
[1] = target: T1, Protein cereblon/NAD-dependent protein deacetylase sirtuin-2 (Homo sapiens) (UniProt Q8IXJ6+Q96SW2); assay: Protac activity at CRBN/SIRT2 in human MCF7 cells assessed as SIRT2 degradation at 5 uM by immunoblot analysis; type: cell-based
T1 sequence (Q96SW2 whole entry, looked up, one chain of several): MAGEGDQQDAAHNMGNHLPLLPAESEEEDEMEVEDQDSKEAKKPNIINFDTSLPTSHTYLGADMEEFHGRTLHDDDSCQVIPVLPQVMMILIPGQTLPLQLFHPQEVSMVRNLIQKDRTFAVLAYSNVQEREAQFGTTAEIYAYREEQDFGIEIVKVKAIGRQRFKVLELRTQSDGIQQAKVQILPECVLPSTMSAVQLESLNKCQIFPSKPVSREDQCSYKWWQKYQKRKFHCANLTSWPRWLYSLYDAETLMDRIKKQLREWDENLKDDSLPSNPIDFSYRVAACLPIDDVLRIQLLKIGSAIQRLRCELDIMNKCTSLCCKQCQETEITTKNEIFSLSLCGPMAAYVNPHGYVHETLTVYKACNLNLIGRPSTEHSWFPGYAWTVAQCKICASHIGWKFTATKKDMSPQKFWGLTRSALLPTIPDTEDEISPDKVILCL

[2] = target: T1, Protein cereblon/NAD-dependent protein deacetylase sirtuin-2 (Homo sapiens); assay: Protac activity at CRBN/SIRT2 in human BT549 cells assessed as SIRT2 degradation at 5 to 10 uM after 48 hrs by immunoblot analysis; type: cell-based; conditions: BT-549, dose microM 5-10, time 48.0 hrs
Procedure, shortened: (§1)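 Cells exposed to compound at the indicated concentrations for 48 h. SIRT1, SIRT2 and SIRT3 levels were read by immunoblot.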

[3] = target: NAD-dependent protein deacylase sirtuin-6 (Homo sapiens, UniProt Q8N6T7); assay: Inhibition of human SIRT6 deacetylation activity using H3K9Ac as substrate preincubated for 15 mins in presence of NAD+ followed by substrate addition by HPLC analysis
Sequence of NAD-dependent protein deacylase sirtuin-6 (Q8N6T7 whole entry): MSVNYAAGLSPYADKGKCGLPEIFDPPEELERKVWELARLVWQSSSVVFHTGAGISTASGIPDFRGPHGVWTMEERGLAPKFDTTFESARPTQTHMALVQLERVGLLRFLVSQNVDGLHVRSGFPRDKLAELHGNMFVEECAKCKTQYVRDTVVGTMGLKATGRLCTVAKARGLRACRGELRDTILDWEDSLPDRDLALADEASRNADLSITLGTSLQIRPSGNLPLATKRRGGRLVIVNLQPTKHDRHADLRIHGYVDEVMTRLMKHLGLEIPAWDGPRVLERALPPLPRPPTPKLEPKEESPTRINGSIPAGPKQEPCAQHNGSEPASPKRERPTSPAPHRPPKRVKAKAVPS
Procedure, shortened: (§2)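 In vitro sirtuin reaction mixture with compound at a range of concentrations. Compound was preincubated with NAD+ and the enzyme before the substrate peptide was added. IC50 taken from the concentration series.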

[4] = target: T1, Protein cereblon/NAD-dependent protein deacetylase sirtuin-2 (Homo sapiens); assay: Protac activity at CRBN/SIRT2 in human MCF7 cells assessed as SIRT2 degradation at 5 to 10 uM after 48 hrs by immunoblot analysis; type: cell-based; conditions: dose microM 5-10, time 48.0 hrs; procedure, shortened: as §1
MCF7 = assay: Cytotoxicity against human MCF7 cells assessed as reduction in cell viability after 72 hrs; type: functional, cell-based
Procedure, shortened: (§3)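 Cells incubated with compound or thalidomide for 72 h; cell viability read out at the end of exposure.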

[5] = target: T2, NAD-dependent protein deacetylase sirtuin-3, mitochondrial (Homo sapiens, UniProt Q9NTG7); assay: Inhibition of human SIRT3 deacetylation activity using H3K9Ac as substrate preincubated for 15 mins in presence of NAD+ followed by substrate addition by HPLC analysis; procedure, shortened: as §2
T2 sequence (Q9NTG7 whole entry): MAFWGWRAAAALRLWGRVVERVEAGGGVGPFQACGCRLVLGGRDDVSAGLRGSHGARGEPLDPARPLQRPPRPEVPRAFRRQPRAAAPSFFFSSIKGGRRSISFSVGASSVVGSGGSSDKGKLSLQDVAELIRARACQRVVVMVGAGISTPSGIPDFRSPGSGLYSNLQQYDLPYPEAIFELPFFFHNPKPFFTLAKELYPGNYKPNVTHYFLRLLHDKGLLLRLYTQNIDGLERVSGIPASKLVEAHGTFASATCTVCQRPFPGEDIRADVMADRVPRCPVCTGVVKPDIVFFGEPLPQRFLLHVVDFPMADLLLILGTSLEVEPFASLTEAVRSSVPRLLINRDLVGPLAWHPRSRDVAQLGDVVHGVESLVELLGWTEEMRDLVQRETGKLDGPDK

[6] = target: NAD-dependent protein deacylase sirtuin-5, mitochondrial (Homo sapiens, UniProt Q9NXA8); assay: Inhibition of human SIRT5 deacetylation activity using H3K9Ac as substrate preincubated for 15 mins in presence of NAD+ followed by substrate addition by HPLC analysis; procedure, shortened: as §2
Sequence of NAD-dependent protein deacylase sirtuin-5, mitochondrial (Q9NXA8 whole entry): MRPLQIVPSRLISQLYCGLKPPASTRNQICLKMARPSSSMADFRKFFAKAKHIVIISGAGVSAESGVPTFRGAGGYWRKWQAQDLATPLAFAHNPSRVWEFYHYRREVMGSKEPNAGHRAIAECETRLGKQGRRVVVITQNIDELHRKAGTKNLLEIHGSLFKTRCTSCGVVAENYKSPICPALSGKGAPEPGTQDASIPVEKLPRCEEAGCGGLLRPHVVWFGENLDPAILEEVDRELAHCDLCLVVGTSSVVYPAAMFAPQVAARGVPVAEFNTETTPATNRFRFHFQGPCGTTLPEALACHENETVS

[7] = target: T1, Protein cereblon/NAD-dependent protein deacetylase sirtuin-2 (Homo sapiens); assay: Protac activity at CRBN/SIRT2 in human HEK293T cells stably expressing flag-tagged K-Ras4a assessed as inhibition of SIRT2 defatty-acylation at 10 uM incubated for 42 hrs followed by Alkyne-14 addition and measured after 6 hrs by immunoprecipitation based assay; type: cell-based; conditions: HEK-293T
Procedure, shortened: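 HEK 293T cells stably expressing Flag-tagged K-Ras4a-G12V were treated for 42 h, then labelled with 50 μM Alk-14 for a further 6 h. K-Ras4a was immunoprecipitated via Flag, and a fluorescent dye was attached by click chemistry. NH2OH removed cysteine fatty acylation. Lysine fatty acylation was read by in-gel fluorescence and quantified relative to DMSO.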

MDA-MB-231 = assay: Cytotoxicity against human MDA-MB-231 cells assessed as reduction in cell viability after 72 hrs; type: functional, cell-based; procedure, shortened: as §3
[8] = target: T1, Protein cereblon/NAD-dependent protein deacetylase sirtuin-2 (Homo sapiens); assay: Protac activity at CRBN/SIRT2 in human MDA-MB-231 cells assessed as SIRT2 degradation after 48 hrs by immunoblot analysis; type: cell-based
Procedure, shortened: (§4)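 In MDA-MB-231 and MDA-MB-468 cells, SIRT2 was assessed by immunoblot after compound treatment.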

[9] = target: T3, NAD-dependent protein deacetylase sirtuin-1 (Homo sapiens, UniProt Q96EB6); assay: Inhibition of human SIRT1 deacetylation activity using H3K9Ac as substrate preincubated for 15 mins in presence of NAD+ followed by substrate addition by HPLC analysis; procedure, shortened: as §2
T3 sequence (Q96EB6 whole entry): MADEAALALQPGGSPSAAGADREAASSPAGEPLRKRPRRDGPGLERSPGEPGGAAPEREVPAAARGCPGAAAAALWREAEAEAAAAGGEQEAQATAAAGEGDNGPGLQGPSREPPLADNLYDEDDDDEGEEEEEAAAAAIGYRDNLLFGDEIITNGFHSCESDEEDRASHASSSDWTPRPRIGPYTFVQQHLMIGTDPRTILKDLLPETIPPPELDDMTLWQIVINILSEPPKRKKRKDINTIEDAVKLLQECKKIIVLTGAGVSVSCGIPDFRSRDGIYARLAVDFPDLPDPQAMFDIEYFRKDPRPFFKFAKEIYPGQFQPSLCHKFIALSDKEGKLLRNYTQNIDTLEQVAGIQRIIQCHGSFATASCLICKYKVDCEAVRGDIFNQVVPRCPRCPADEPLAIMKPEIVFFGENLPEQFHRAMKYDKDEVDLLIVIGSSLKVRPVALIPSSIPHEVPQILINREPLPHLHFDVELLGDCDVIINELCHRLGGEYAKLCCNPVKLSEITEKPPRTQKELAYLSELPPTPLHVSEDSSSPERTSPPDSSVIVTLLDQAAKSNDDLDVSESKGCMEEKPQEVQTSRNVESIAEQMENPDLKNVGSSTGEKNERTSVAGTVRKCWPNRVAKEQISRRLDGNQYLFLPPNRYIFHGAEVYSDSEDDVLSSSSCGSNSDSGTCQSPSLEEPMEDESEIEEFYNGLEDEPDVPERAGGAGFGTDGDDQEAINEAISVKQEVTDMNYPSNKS

[10] = target: T4, Protein cereblon/NAD-dependent protein deacetylase sirtuin-3, mitochondrial (Homo sapiens) (UniProt Q9NTG7+Q96SW2); assay: Protac activity at CRBN/SIRT3 in human BT549 cells assessed as SIRT3 degradation at 5 to 10 uM after 48 hrs by immunoblot analysis; type: cell-based; conditions: BT-549, dose microM 5-10, time 48.0 hrs
T4 sequence (Q96SW2 whole entry, looked up, one chain of several): as the sequence (Q96SW2 whole entry, looked up, one chain of several) above
Procedure, shortened: (§5)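 MCF7 or BT-549 cells exposed to inhibitor at the indicated concentrations for 48 h; SIRT1, SIRT2 and SIRT3 levels read by immunoblot.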

[11] = target: T5, NAD-dependent protein deacetylase sirtuin-2 (Homo sapiens, UniProt Q8IXJ6); assay: Inhibition of human SIRT2 defatty-acylation activity using peptide substrate in presence of NAD+ by HPLC analysis
T5 sequence (Q8IXJ6 whole entry): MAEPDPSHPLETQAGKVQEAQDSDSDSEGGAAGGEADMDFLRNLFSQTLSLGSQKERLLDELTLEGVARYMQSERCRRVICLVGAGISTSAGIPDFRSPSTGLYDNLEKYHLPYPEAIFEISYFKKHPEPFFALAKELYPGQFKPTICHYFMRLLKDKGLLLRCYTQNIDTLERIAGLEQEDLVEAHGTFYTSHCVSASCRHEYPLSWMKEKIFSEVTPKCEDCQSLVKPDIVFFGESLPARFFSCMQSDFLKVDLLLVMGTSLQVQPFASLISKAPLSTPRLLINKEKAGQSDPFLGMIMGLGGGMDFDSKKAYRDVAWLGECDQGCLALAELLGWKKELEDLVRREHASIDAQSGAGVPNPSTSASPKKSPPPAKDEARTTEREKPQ

[12] = target: T6, Protein cereblon/NAD-dependent protein deacetylase sirtuin-1 (Homo sapiens) (UniProt Q96EB6+Q96SW2); assay: Protac activity at CRBN/SIRT1 in human MCF7 cells assessed as SIRT1 degradation at 5 to 10 uM after 48 hrs by immunoblot analysis; type: cell-based; conditions: dose microM 5-10, time 48.0 hrs; procedure, shortened: as §5
T6 sequence (Q96SW2 whole entry, looked up, one chain of several): as the sequence (Q96SW2 whole entry, looked up, one chain of several) above

[13] = target: T5, NAD-dependent protein deacetylase sirtuin-2; assay: Inhibition of human SIRT2 deacetylation activity using H3K9Ac as substrate preincubated for 15 mins in presence of NAD+ by HPLC analysis; procedure, shortened: as §2
[14] = target: T1, Protein cereblon/NAD-dependent protein deacetylase sirtuin-2 (Homo sapiens); assay: Protac activity at CRBN/SIRT2 in human MCF7 cells assessed as SIRT2 degradation at 25 uM by immunoblot analysis; type: cell-based
Procedure, shortened: (§6)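 MCF7 cells treated at a fixed concentration (10 or 25 μM) and harvested at several incubation times; SIRT2 level read by immunoblot.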

[15] = target: T1, Protein cereblon/NAD-dependent protein deacetylase sirtuin-2 (Homo sapiens); assay: Protac activity at CRBN/SIRT2 in human MCF7 cells assessed as SIRT2 degradation at 10 uM by immunoblot analysis; type: cell-based; conditions: TDE = time-dependent effect; procedure, shortened: as §6
[16] = target: T6, Protein cereblon/NAD-dependent protein deacetylase sirtuin-1 (Homo sapiens); assay: Protac activity at CRBN/SIRT1 in human BT549 cells assessed as SIRT1 degradation at 5 to 10 uM after 48 hrs by immunoblot analysis; type: cell-based; conditions: BT-549, dose microM 5-10, time 48.0 hrs; procedure, shortened: as §5
[17] = target: T5, NAD-dependent protein deacetylase sirtuin-2; assay: Inhibition of human SIRT2 deacetylation activity using H3K9Ac as substrate in presence of NAD+ by HPLC analysis
[18] = target: T1, Protein cereblon/NAD-dependent protein deacetylase sirtuin-2 (Homo sapiens); assay: Protac activity at CRBN/SIRT2 in human MDA-MB-468 cells assessed as SIRT2 degradation after 48 hrs by immunoblot analysis; type: cell-based; procedure, shortened: as §4
[19] = target: T5, NAD-dependent protein deacetylase sirtuin-2; assay: Inhibition of human SIRT2 defatty-acylation activity using peptide substrate preincubated in presence of NAD+ followed by substrate addition by HPLC analysis
Procedure, shortened: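 SIRT2 defatty-acylase reaction with compound at a range of concentrations. Compound was preincubated with NAD+ and SIRT2 before the peptide substrate was added. IC50 derived from the dose series.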

Homo sapiens = species: Homo sapiens; assay: Selectivity ratio of IC50 for inhibition of human SIRT1 deacetylation activity to IC50 for inhibition of human SIRT2 deacetylation activity
Procedure, shortened: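 Ratio of SIRT1 deacetylase IC50 to SIRT2 deacetylase IC50, both measured with compound, NAD+ and enzyme preincubated before peptide substrate addition.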

[20] = target: T4, Protein cereblon/NAD-dependent protein deacetylase sirtuin-3, mitochondrial (Homo sapiens); assay: Protac activity at CRBN/SIRT3 in human MCF7 cells assessed as SIRT3 degradation at 5 to 10 uM after 48 hrs by immunoblot analysis; type: cell-based; conditions: dose microM 5-10, time 48.0 hrs; procedure, shortened: as §5

- Activity [1]: inactive
SMILES: CCCCCCCCCCCCCC(=S)NCCCC[C@H](NC(=O)CCOCCOCCOCCOCCNc1cccc2c1C(=O)N(C1CCC(=O)N(C)C1=O)C2=O)C(=O)Nc1ccccc1 (some centres undefined)

- Activity [2]: inactive
- IC50 [3]: > 83 µM
- Activity [4]: inactive
- IC50 [5]: > 83 µM
- IC50 [6]: > 83 µM
- Activity [7]: inactive
SMILES: CCCCCCCCCCCCCC(=S)NCCCC[C@H](NC(=O)OCc1ccccc1)C(=O)Nc1ccccc1
- Activity (MCF7): Active
- Activity (MDA-MB-231): Active

- Activity [2]: Active
- Activity [8]: Active
- IC50 [9]: 37 µM
- Activity [10]: inactive
- IC50 [11]: > 83 µM
- Activity [12]: inactive
- IC50 [13]: 0.069 µM
- IC50 [3]: > 83 µM
- Activity [14]: inactive
- Activity [4]: Active
- Activity [15]: Tde
- Activity [16]: inactive
- IC50 [17]: 0.12 µM
- IC50 [5]: > 83 µM
- Activity [18]: Active
- IC50 [6]: > 83 µM
- IC50 [19]: 0.17 µM
- Ratio IC50 (Homo sapiens): 500
- Activity [20]: inactive
SMILES: CCCCCCCCCCCCCC(=S)NCCCC[C@H](NC(=O)CCOCCOCCNc1cccc2c1C(=O)N(C1CCC(=O)NC1=O)C2=O)C(=O)Nc1ccccc1 (some centres undefined)

- Activity [1]: inactive
SMILES: O=C(O)CCOCCOCCOCCOCCNc1cccc2c1C(=O)N(C1CCC(=O)NC1=O)C2=O (centres undefined)
